Compound activity as filed in PubChem.
TAAR1 agonist: agonists of human TAAR1; Q96RJ0; CHO RD-HGA16 TAAR1, Fluo-8 calcium fluorescence; vehicle wells 0%, saturating PEA agonist 100%; activation, % at 3 µM; 0.99% of 360,000 active; AID 624467;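 active means activation above the mean activation of all test compounds in the run plus 3 SD, cut at about 38% in these data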
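Assay system – CHO-derived RD-HGA16 cells with stable Gα16 and human TAAR1 · Compound dosing – one-point dosing at 3 µM (nominal) · Incubation – 17-24 h seeding, 75 min 37 °C dye, 30 min RT · Measured by – kinetic Fluo-8 calcium fluorescence · Control set – DMSO vehicle as 0%, PEA at EC100 as 100% · Repeats – single well for each compound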
M1 antag: antagonists of human M1 muscarinic receptor; CHO-K1 hM1, Fluo-8 calcium fluorescence, ACh EC80 antagonist; 1.3% of 360,000 active; inhibition, % at 3 µM; P11229;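 active means percent inhibition above its own plate's cutoff, namely the mean of that plate's compound wells plus 3 SD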;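 further: peak over basal fluorescence ratio during 140 s after agonist addition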
Target sequence (P11229 whole entry, looked up): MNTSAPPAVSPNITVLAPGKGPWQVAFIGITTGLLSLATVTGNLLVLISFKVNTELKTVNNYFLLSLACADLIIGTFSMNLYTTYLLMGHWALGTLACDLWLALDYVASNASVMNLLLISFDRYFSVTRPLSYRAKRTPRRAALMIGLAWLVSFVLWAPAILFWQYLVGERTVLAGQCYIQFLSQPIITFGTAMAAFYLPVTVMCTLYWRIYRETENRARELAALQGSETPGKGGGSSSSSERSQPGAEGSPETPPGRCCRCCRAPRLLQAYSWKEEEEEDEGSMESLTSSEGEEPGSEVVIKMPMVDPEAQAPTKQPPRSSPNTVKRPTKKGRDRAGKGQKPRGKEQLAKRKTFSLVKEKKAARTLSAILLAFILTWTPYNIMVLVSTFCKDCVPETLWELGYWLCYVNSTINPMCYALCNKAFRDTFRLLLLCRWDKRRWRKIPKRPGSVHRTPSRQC
TAAR1 antag: human TAAR1 antagonism. CHO RD-HGA16 TAAR1, Fluo-8 calcium fluorescence, antagonist. inhibition, % at 3 µM. 1.5% of 360,000 active. AID 624466;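 active means inhibition above a per-plate cutoff, the mean inhibition of test compounds on that plate plus 3 SD, cut at about 49% in these data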
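Test system: CHO RD-HGA16 cells bearing hTAAR1 | Reagent: β-PEA, EC80 | Compound dosing: 3 µM, single point | Schedule: Dye loading 75 min at 37 °C, then 30 min room temperature | Signal: Calcium fluorescence with Fluo-8 | Evaluation: Percent inhibition of PEA-evoked calcium signal, max/basal emission ratio | Control set: DMSO-only wells and EC80 β-PEA-stimulated wells | Repeats: Singlicate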
CHRM1 PAM: human CHRM1 positive allosteric modulation; CHO-K1 hM1, Fluo-8 calcium fluorescence, ACh EC20; 0% = ACh EC20, 100% = maximal ACh; activation, % at 3 µM; 0.088% of 360,000 active; in the data active means activation above about 19%, passing the limit was not always enough
CHRM1 agonist: activates human CHRM1 receptor; P11229; CHO-K1 hM1, Fluo-8 calcium fluorescence, agonist mode; 0% DMSO, 100% acetylcholine EC100; activation, % at 3 µM; 0.33% of 360,000 active;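 active means activation above the run's mean compound activation plus 3 SD, cut at about 16% in these data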;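 further: peak over basal fluorescence ratio within a 140 s kinetic read after compound addition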
Hits are given with their value. Most compounds without a hit are left out; they make up all but 3.4% or so of the library.

Screening CC(C)C[C@H]1CN(CCCC[C@@H]2CNC(=O)C(=O)N2CC2CCCCC2)C(=O)C(=O)N1CCc1ccccc1 returned TAAR1 agonist inactive and TAAR1 antag inactive.
For COc1cc(NC(=O)CSc2ncnc3sc4c(c23)CCCC4)c(C(=O)O)cc1OC the results were TAAR1 agonist inactive, M1 antag inactive, TAAR1 antag inactive, CHRM1 PAM inactive and CHRM1 agonist inactive.
For CN(c1cccnc1)c1ccc(NC(=O)CCc2c[nH]c3ccccc23)cc1Br the results were TAAR1 agonist inactive and TAAR1 antag inactive.
COCCNc1nc(-c2ccccc2CO)c2sc(-c3ccccc3)cc2n1 was read as M1 antag inactive, CHRM1 PAM inactive and CHRM1 agonist inactive.
`C/C(=N/NS(=O)(=O)c1ccc(Br)cc1)c1ccc(NC(=O)c2ccc(C)o2)cc1` gave TAAR1 agonist 38.5, M1 antag inactive, TAAR1 antag inactive, CHRM1 PAM inactive and CHRM1 agonist inactive.
`CC1(C)CC(=O)C(C=NCCc2ccccn2)=C(O)C1` gave TAAR1 agonist inactive, M1 antag inactive, TAAR1 antag inactive, CHRM1 PAM inactive and CHRM1 agonist inactive.
Screening O=C(C[N+]1(CC#Cc2ccccc2)CCCCC1)c1ccccc1 returned TAAR1 agonist inactive, M1 antag 44, TAAR1 antag inactive, CHRM1 PAM inactive and CHRM1 agonist inactive.
For O=C(NOCc1ccccc1)c1ccc(Cl)cc1 the results were TAAR1 agonist inactive, M1 antag 41, TAAR1 antag inactive, CHRM1 PAM inactive and CHRM1 agonist inactive.
`CNc1ccc(-c2ccccc2OC)cn1` gave TAAR1 agonist inactive, M1 antag inactive, TAAR1 antag inactive, CHRM1 PAM inactive and CHRM1 agonist inactive.
For Cc1ccc(C(=O)CCC(=O)N2CCN(C/C=C/c3ccccc3)CC2)cc1 the results were TAAR1 agonist inactive, M1 antag inactive, TAAR1 antag inactive, CHRM1 PAM inactive and CHRM1 agonist 24.2.
`Cc1ccc(NC(=O)COC(=O)c2ccc([N+](=O)[O-])s2)c(C)c1` gave TAAR1 agonist 39, M1 antag inactive, TAAR1 antag inactive, CHRM1 PAM inactive and CHRM1 agonist inactive.
For Cc1ccc(C(=O)NCCc2nc3ccccc3[nH]2)cc1[N+](=O)[O-] the results were TAAR1 agonist inactive, M1 antag inactive, TAAR1 antag inactive, CHRM1 PAM inactive and CHRM1 agonist inactive.
For CC(=O)NC(=S)Nc1ccc(NC(=S)NC(=O)c2cccs2)cc1 the results were TAAR1 agonist inactive, M1 antag inactive, TAAR1 antag inactive, CHRM1 PAM inactive and CHRM1 agonist inactive.
Screening CN(C)CCCn1c(SCC(=O)N2c3ccccc3Sc3ccccc32)nc2ccccc2c1=O returned TAAR1 agonist inactive, M1 antag 39, TAAR1 antag inactive, CHRM1 PAM inactive and CHRM1 agonist inactive.
CCOC(=O)c1c(C)[nH]c(C)c1C(=O)CSc1nc2ccccc2n1CC was read as TAAR1 agonist inactive, M1 antag inactive, TAAR1 antag 49.1, CHRM1 PAM inactive and CHRM1 agonist inactive.
For O=C(CN1CCOCC1)Nc1nc(-c2ccc3c(c2)CCN3S(=O)(=O)c2ccccc2)cs1 the results were TAAR1 agonist inactive, M1 antag inactive, TAAR1 antag 53, CHRM1 PAM inactive and CHRM1 agonist inactive.
COC(=O)c1cc2c(c3c4cc(F)ccc4n(S(=O)(=O)c4ccc(C)cc4)c13)C(=O)N(c1ccc(OC)cc1)C2 was read as TAAR1 agonist inactive and TAAR1 antag inactive.
C[C@@H](O)CC#Cc1ccc2oc(=O)c(-n3cc(-c4ccsc4)nn3)cc2c1 was read as TAAR1 agonist inactive, M1 antag inactive, TAAR1 antag inactive, CHRM1 PAM inactive and CHRM1 agonist inactive.
For CC1=C(C(=O)N(C(C)C)C(C)C)CC(CC(=O)NC2CCCCC2)C(=O)N1Cc1ccc(F)cc1 (stereo unspecified) the results were TAAR1 agonist inactive, M1 antag inactive, TAAR1 antag inactive, CHRM1 PAM inactive and CHRM1 agonist inactive.
For CN1OC[C@@H]2CN(Cc3ccc4c(c3)OCO4)[C@H](c3ccc(-n4ccnc4)cc3)C[C@@H]21 the results were TAAR1 agonist inactive and TAAR1 antag inactive.
For Cc1ccc(NC(=O)N2CC(C)OC(C)C2)cc1[N+](=O)[O-] (stereo unspecified) the results were TAAR1 agonist inactive and TAAR1 antag inactive.
Screening CS(=O)(=O)N1CCc2cc(-c3csc(NC(=O)Cc4cccs4)n3)ccc21 returned TAAR1 agonist inactive, M1 antag inactive, TAAR1 antag 50, CHRM1 PAM inactive and CHRM1 agonist inactive.
Screening OCC1(Cc2ccccc2)CCCN(Cc2ccc(-c3ccco3)cc2)C1 (stereo unspecified) returned TAAR1 agonist inactive, M1 antag 44, TAAR1 antag inactive, CHRM1 PAM inactive and CHRM1 agonist inactive.
O=C(COc1ccc([N+](=O)[O-])cc1)Nc1ccc(S(=O)(=O)N2CCOCC2)cc1 was read as TAAR1 agonist 47, M1 antag inactive, TAAR1 antag inactive, CHRM1 PAM inactive and CHRM1 agonist inactive.
Screening COCCCN1C(=O)C(CC(=O)NCCCCc2ccccc2)CC(C(=O)N2CCOCC2)=C1C (stereo unspecified) returned TAAR1 agonist inactive, M1 antag inactive, TAAR1 antag inactive, CHRM1 PAM inactive and CHRM1 agonist inactive.
COC(=O)Cc1nnn2c1[C@H](C)[C@H](c1ccccc1Br)OC[C@@H]2c1ccccc1 was read as TAAR1 agonist inactive and TAAR1 antag inactive.
For CC1CCc2nn(CC(=O)N3CCc4ccccc43)cc2C1 (stereo unspecified) the results were TAAR1 agonist inactive, M1 antag 101.8, TAAR1 antag inactive, CHRM1 PAM inactive and CHRM1 agonist inactive.
COC(=O)c1ccc(N)c2c(N)ccc(C(=O)OC)c12 was read as TAAR1 agonist inactive and TAAR1 antag inactive.
Screening CN(C)S(=O)(=O)Oc1cccc(C(=O)Nc2ccc(Cl)c(Cl)c2)c1 returned TAAR1 agonist 41, M1 antag inactive, TAAR1 antag 61, CHRM1 PAM inactive and CHRM1 agonist inactive.
Screening O=C1COc2ccc(C(=O)COC(=O)c3ccc(F)cc3Cl)cc2N1 returned TAAR1 agonist inactive, M1 antag inactive, TAAR1 antag 57, CHRM1 PAM inactive and CHRM1 agonist inactive.
For CC(C)(C)OC(=O)N1CCC(CC2CC(c3ccccc3)=NO2)(C(=O)NCc2ccccc2)CC1 (stereo unspecified) the results were TAAR1 agonist inactive, M1 antag inactive, TAAR1 antag inactive, CHRM1 PAM inactive and CHRM1 agonist inactive.
For COc1ccc(NC(=S)c2ccncc2)cc1 the results were TAAR1 agonist 41, M1 antag inactive, TAAR1 antag inactive, CHRM1 PAM inactive and CHRM1 agonist inactive.
Screening CC(C)(C)C1=CC(CC(N)=O)(C(C)(C)C)OC1=O (stereo unspecified) returned TAAR1 agonist inactive and TAAR1 antag inactive.
Screening O=[N+]([O-])c1ccc(S(=O)(=O)N2CCN(C3CCN(Cc4ccccc4)CC3)CC2)cc1 returned TAAR1 agonist inactive, M1 antag inactive, TAAR1 antag inactive, CHRM1 PAM inactive and CHRM1 agonist inactive.
O=C1NC(c2ccccc2)CCO1 (stereo unspecified) was read as TAAR1 agonist inactive, M1 antag inactive, TAAR1 antag inactive, CHRM1 PAM 29.3 and CHRM1 agonist inactive.
